{
  "source": "ChEMBL document CHEMBL4152337",
  "about": "“Novel indolo-sophoridinic scaffold as Topo I inhibitors: Design, synthesis and biological evaluation as anticancer agents” (Eur J Med Chem, 2018)",
  "key": {"CNE-2": {"tested_on": "CNE-2", "assay": "Cytotoxicity against human CNE2 cells assessed as reduction in cell viability after 48 hrs by MTT assay", "assay_type": "functional, cell-based", "conditions": "CNE-2, 48 h", "how_it_was_run": "(§1)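 Cells at 3–4 × 10⁴/mL in DMEM + 10% FBS, pre-incubated 24 h in 5% CO₂. Then exposed 48 h to serial dilutions at 1, 5, 10, 20 and 50 µM; final DMSO <0.1%. MTT (5 mg/mL solution) added for 4 h at 37 °C, supernatant removed, formazan dissolved in DMSO, colorimetric read-out.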"}, "A549": {"tested_on": "A549", "assay": "Cytotoxicity against human A549 cells assessed as reduction in cell viability after 48 hrs by MTT assay", "assay_type": "functional, cell-based", "conditions": "A549, 48 h", "how_it_was_run": "as §1"}, "HepG2 [1]": {"tested_on": "HepG2", "assay": "Cell cycle arrest in human HepG2 cells accumulation at G1 phase at 2 to 6 mM after 24 hrs by propidium iodide staining-based flow cytometric analysis", "assay_type": "functional", "how_it_was_run": "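HepG2 cells were seeded at 2 × 10⁵ per well in DMEM with 10% FBS and treated at three concentrations (2, 4, 6) for 24 h. Cells were fixed in cold 75% ethanol at 4 °C overnight, washed in PBS, then given RNase at 37 °C for 30 min and propidium iodide in the dark for 30 min. Read by flow cytometry; mean SD; three independent experiments.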"}, "HepG2 [2]": {"tested_on": "HepG2", "assay": "Antitumor activity against human HepG2 cells xenografted in BALB/C nude mouse assessed as tumor volume at 40 mg/kg, ip treated twice per week for 25 days (reference value: 1185.78 +/- 137.44 mm3)", "assay_type": "functional"}, "HepG2 [3]": {"tested_on": "HepG2", "assay": "Antitumor activity against human HepG2 cells xenografted in BALB/C nude mouse assessed as tumor weight at 40 mg/kg, ip treated twice per week for 25 days (reference value: 0.84 +/- 0.09 g)", "assay_type": "functional", "how_it_was_run": "(§2)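 Female BALB/c nude mice, 5–6 weeks old, with subcutaneous flank xenografts of 8 × 10⁶ HepG2 cells. Randomized when tumors reached ~150–200 mm³. Dosed ip twice weekly for 25 days at 40 mg/kg; vehicle was saline with 10% DMSO (n = 6 vehicle, n = 5 per treated group). Caliper measurements every other day, volume = 0.5 × L × W². Tumors excised and weighed at end. Mean ± SD; t-test versus vehicle.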"}, "HepG2 [4]": {"tested_on": "HepG2", "assay": "Antitumor activity against human HepG2 cells xenografted in BALB/C nude mouse assessed as tumor growth at 40 mg/kg, ip treated twice per week for 25 days relative to control", "assay_type": "functional", "how_it_was_run": "as §2"}, "HepG2 [5]": {"tested_on": "HepG2", "assay": "Cytotoxicity against human HepG2 cells assessed as reduction in cell viability after 48 hrs by MTT assay", "assay_type": "functional, cell-based", "conditions": "HepG2, 48 h", "how_it_was_run": "as §1"}, "[6]": {"target": "T1, DNA topoisomerase 1 (Homo sapiens) (UniProt P11387)", "T1 sequence (whole entry)": "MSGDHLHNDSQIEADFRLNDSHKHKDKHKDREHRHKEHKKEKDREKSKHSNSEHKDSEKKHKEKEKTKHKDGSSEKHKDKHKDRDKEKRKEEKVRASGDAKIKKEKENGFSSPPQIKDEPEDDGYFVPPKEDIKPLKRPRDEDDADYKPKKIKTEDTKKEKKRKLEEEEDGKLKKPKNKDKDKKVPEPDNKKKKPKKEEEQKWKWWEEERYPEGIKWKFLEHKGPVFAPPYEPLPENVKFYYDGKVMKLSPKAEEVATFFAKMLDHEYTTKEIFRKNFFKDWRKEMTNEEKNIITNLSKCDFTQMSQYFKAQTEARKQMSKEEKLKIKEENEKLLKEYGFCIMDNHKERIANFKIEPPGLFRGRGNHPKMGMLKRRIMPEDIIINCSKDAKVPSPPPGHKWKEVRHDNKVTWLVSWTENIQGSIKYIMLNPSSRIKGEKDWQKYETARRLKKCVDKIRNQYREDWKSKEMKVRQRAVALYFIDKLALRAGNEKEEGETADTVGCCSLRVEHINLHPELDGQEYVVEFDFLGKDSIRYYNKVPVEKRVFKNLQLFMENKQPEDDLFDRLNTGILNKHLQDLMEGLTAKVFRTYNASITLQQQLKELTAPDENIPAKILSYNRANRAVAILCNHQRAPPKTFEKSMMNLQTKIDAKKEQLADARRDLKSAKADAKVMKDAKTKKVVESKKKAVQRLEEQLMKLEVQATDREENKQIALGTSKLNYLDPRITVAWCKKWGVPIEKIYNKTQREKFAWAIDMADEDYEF", "assay": "Inhibition of recombinant human topoisomerase-1-mediated relaxation of supercoiled pBR322 DNA at 500 uM after 30 mins by ethidium bromide staining based assay", "how_it_was_run": "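Reactions stopped with loading buffer containing 0.5% SDS, bromophenol blue and 15% glycerol. Products run on a horizontal 0.8% agarose gel in 1× TAE at 4 V/cm for 40 min at room temperature. Gel stained with ethidium bromide and imaged.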"}},
  "note": "Active and inactive are the calls of the source. The rule behind the calls is not given here.",
  "data": [
    {"compound": "O=C1CCC[C@@H]2[C@H]3CCCN4CCC[C@H](CN12)[C@@H]34", "note": "[SOPHORIDINE]", "values": [
      {"measurement": "IC50", "setting": "CNE-2", "value": 5380, "unit": "µM"},
      {"measurement": "IC50", "setting": "A549", "value": 5840, "unit": "µM"},
      {"measurement": "Activity", "setting": "HepG2 [1]", "value": "Active"},
      {"measurement": "Activity", "setting": "HepG2 [2]", "value": 1204.27, "unit": "mm3"},
      {"measurement": "Activity", "setting": "HepG2 [3]", "value": 0.97, "unit": "g"},
      {"measurement": "T/C", "setting": "HepG2 [4]", "value": 93.38, "unit": "%"}
    ]},
    {"compound": "CCn1cc(CN2C[C@H]3CCCN4CCC[C@@H]([C@H]34)[C@H]2CCCC(=O)OC)c2ccccc21", "values": [
      {"measurement": "IC50", "setting": "HepG2 [5]", "value": 12.8, "unit": "µM"},
      {"measurement": "IC50", "setting": "CNE-2", "value": 19.4, "unit": "µM"},
      {"measurement": "IC50", "setting": "A549", "value": 37.4, "unit": "µM"}
    ]},
    {"compound": "COC(=O)CCC[C@@H]1[C@H]2CCCN3CCC[C@H](CN1Cc1c(C(=O)OC)[nH]c4ccccc14)[C@@H]23", "values": [
      {"measurement": "IC50", "setting": "HepG2 [5]", "value": "> 50", "unit": "µM"},
      {"measurement": "IC50", "setting": "CNE-2", "value": 26.4, "unit": "µM"},
      {"measurement": "IC50", "setting": "A549", "value": "> 50", "unit": "µM"}
    ]},
    {"compound": "COC(=O)CCC[C@@H]1[C@H]2CCCN3CCC[C@H](CN1Cc1cn(Cc4ccc(F)cc4)c4ccccc14)[C@@H]23", "values": [
      {"measurement": "IC50", "setting": "HepG2 [5]", "value": 8.6, "unit": "µM"},
      {"measurement": "IC50", "setting": "CNE-2", "value": 3.5, "unit": "µM"},
      {"measurement": "IC50", "setting": "A549", "value": 29.6, "unit": "µM"}
    ]},
    {"compound": "COC(=O)CCC[C@@H]1[C@H]2CCCN3CCC[C@H](CN1Cc1cn(Cc4ccccc4F)c4ccccc14)[C@@H]23", "values": [
      {"measurement": "IC50", "setting": "HepG2 [5]", "value": 21.7, "unit": "µM"},
      {"measurement": "IC50", "setting": "CNE-2", "value": 14.8, "unit": "µM"},
      {"measurement": "IC50", "setting": "A549", "value": 49.3, "unit": "µM"}
    ]},
    {"compound": "CCCCn1cc(CN2C[C@H]3CCCN4CCC[C@@H]([C@H]34)[C@H]2CCCC(=O)OC)c2ccccc21", "values": [
      {"measurement": "IC50", "setting": "HepG2 [5]", "value": 6.2, "unit": "µM"},
      {"measurement": "IC50", "setting": "CNE-2", "value": 8.6, "unit": "µM"},
      {"measurement": "IC50", "setting": "A549", "value": 42.8, "unit": "µM"}
    ]},
    {"compound": "COC(=O)CCC[C@@H]1[C@H]2CCCN3CCC[C@H](CN1Cc1c[nH]c4cc(F)ccc14)[C@@H]23", "values": [
      {"measurement": "IC50", "setting": "HepG2 [5]", "value": "> 50", "unit": "µM"},
      {"measurement": "IC50", "setting": "CNE-2", "value": 17.1, "unit": "µM"},
      {"measurement": "IC50", "setting": "A549", "value": "> 50", "unit": "µM"}
    ]},
    {"compound": "COC(=O)CCC[C@@H]1[C@H]2CCCN3CCC[C@H](CN1Cc1cn(Cc4c(Cl)cccc4Cl)c4ccc(F)cc14)[C@@H]23", "values": [
      {"measurement": "IC50", "setting": "HepG2 [5]", "value": 18.4, "unit": "µM"},
      {"measurement": "IC50", "setting": "CNE-2", "value": 9.3, "unit": "µM"},
      {"measurement": "IC50", "setting": "A549", "value": 39.8, "unit": "µM"}
    ]},
    {"compound": "COC(=O)CCC[C@@H]1[C@H]2CCCN3CCC[C@H](CN1Cc1cn(Cc4ccc(C(F)(F)F)cc4)c4ccc(F)cc14)[C@@H]23", "values": [
      {"measurement": "IC50", "setting": "HepG2 [5]", "value": 7.7, "unit": "µM"},
      {"measurement": "IC50", "setting": "CNE-2", "value": 6.9, "unit": "µM"},
      {"measurement": "IC50", "setting": "A549", "value": 12.8, "unit": "µM"}
    ]},
    {"compound": "COC(=O)CCC[C@@H]1[C@H]2CCCN3CCC[C@H](CN1Cc1c[nH]c4ccccc14)[C@@H]23", "values": [
      {"measurement": "IC50", "setting": "HepG2 [5]", "value": 36.5, "unit": "µM"},
      {"measurement": "IC50", "setting": "CNE-2", "value": 12.1, "unit": "µM"},
      {"measurement": "IC50", "setting": "A549", "value": 27.8, "unit": "µM"}
    ]},
    {"compound": "COC(=O)CCC[C@@H]1[C@H]2CCCN3CCC[C@H](CN1Cc1cn(CC4CC4)c4ccccc14)[C@@H]23", "values": [
      {"measurement": "IC50", "setting": "HepG2 [5]", "value": 14.4, "unit": "µM"},
      {"measurement": "IC50", "setting": "CNE-2", "value": 13.4, "unit": "µM"},
      {"measurement": "IC50", "setting": "A549", "value": 30.3, "unit": "µM"}
    ]},
    {"compound": "OCCCC[C@@H]1[C@H]2CCCN3CCC[C@H](CN1Cc1c[nH]c4ccccc14)[C@@H]23", "values": [
      {"measurement": "IC50", "setting": "HepG2 [5]", "value": "> 50", "unit": "µM"},
      {"measurement": "IC50", "setting": "CNE-2", "value": "> 50", "unit": "µM"},
      {"measurement": "IC50", "setting": "A549", "value": "> 50", "unit": "µM"}
    ]},
    {"compound": "COC(=O)CCC[C@@H]1[C@H]2CCCN3CCC[C@H](CN1Cc1c[nH]c4cccc(F)c14)[C@@H]23", "values": [
      {"measurement": "IC50", "setting": "HepG2 [5]", "value": "> 50", "unit": "µM"},
      {"measurement": "IC50", "setting": "CNE-2", "value": "> 50", "unit": "µM"},
      {"measurement": "IC50", "setting": "A549", "value": "> 50", "unit": "µM"}
    ]},
    {"compound": "COC(=O)CCC[C@@H]1[C@H]2CCCN3CCC[C@H](CN1Cc1cn(Cc4ccc(C(F)(F)F)cc4)c4ccccc14)[C@@H]23", "values": [
      {"measurement": "IC50", "setting": "HepG2 [5]", "value": 6.1, "unit": "µM"},
      {"measurement": "IC50", "setting": "CNE-2", "value": 4.8, "unit": "µM"},
      {"measurement": "IC50", "setting": "A549", "value": 7.4, "unit": "µM"}
    ]},
    {"compound": "COC(=O)CCC[C@@H]1[C@H]2CCCN3CCC[C@H](CN1Cc1cn(Cc4ccc(Cl)cc4)c4ccccc14)[C@@H]23", "values": [
      {"measurement": "IC50", "setting": "HepG2 [5]", "value": 6.5, "unit": "µM"},
      {"measurement": "IC50", "setting": "CNE-2", "value": 4.6, "unit": "µM"},
      {"measurement": "IC50", "setting": "A549", "value": 5.2, "unit": "µM"},
      {"measurement": "inhibition", "setting": "[6]", "value": "Active"}
    ]},
    {"compound": "COC(=O)CCC[C@@H]1[C@H]2CCCN3CCC[C@H](CN1Cc1cn(Cc4ccc5ccccc5c4)c4ccccc14)[C@@H]23", "values": [
      {"measurement": "IC50", "setting": "HepG2 [5]", "value": 8.6, "unit": "µM"},
      {"measurement": "IC50", "setting": "CNE-2", "value": 7.8, "unit": "µM"},
      {"measurement": "IC50", "setting": "A549", "value": 24, "unit": "µM"},
      {"measurement": "inhibition", "setting": "[6]", "value": "Active"}
    ]}
  ]
}
